From ChEMBL document CHEMBL4020721 (Eur J Med Chem, 2017) come the findings set out here.

Data set [1] can be described thus: Volume of distribution at steady state in Sprague-Dawley rat plasma at 1 mg/kg, iv by UPLC-MS/MS analysis. Type of data set: ADME, organism-based. As to conditions: read-out: Vdss. Put shortly: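 Male Sprague-Dawley rats (180-220 g), fasted overnight with water available, dosed iv (n=2). Blood on heparin collected from 0 to 1440 min. Plasma obtained by centrifugation and stored at -20°C. Proteins precipitated with acetonitrile containing internal standard, then UPLC-MS/MS. Vss taken from the iv data.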

Data set [2] is described as follows: Clearance in Sprague-Dawley rat plasma at 1 mg/kg, iv by UPLC-MS/MS analysis. It counts as ADME, organism-based. The gist of the method:
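Male Sprague-Dawley rats (180-220 g) were fasted overnight with free access to water. Dosing was intravenous (n=2) or oral at 6 mg/kg (n=3). Heparinized blood was drawn from 0 to 1440 min. Plasma was frozen at -20°C, then precipitated with acetonitrile containing internal standard, centrifuged and analysed by UPLC-MS/MS.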

The target of data set [3] is CYP2D6 (Homo sapiens, UniProt P10635). In words: Reversible inhibition of CYP2D6 in human liver microsomes at 10 uM after 20 mins in presence of NADPH by LC-MS/MS analysis. Type of data set: ADME. Particulars: liver microsomes.
Data set [4] addresses CYP2C19 (Homo sapiens, UniProt P33261). Description: Time dependent irreversible inhibition of CYP2C19 in human liver microsomes at 10 uM preincubated with compound followed by NADPH addition by LC-MS/MS analysis. It counts as ADME. Put shortly: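 HLM (0.2 mg/ml) with 10 µM compound were preincubated 0, 5, 10 or 20 min at 37°C with 1 mM NADPH or PBS. Substrate cocktail (halved concentrations) plus NADPH was then added for 10 min. Metabolites were measured by LC-MS/MS. Kobs is the slope of relative activity versus preincubation time.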
(Microsomes from liver hold many membrane-bound enzymes, among them those of drug oxidation.)

In data set [5] the target is Tyrosine-protein kinase receptor UFO (Homo sapiens, UniProt P30530). In words: Inhibition of Axl (unknown origin) using FAM-labeled peptide as substrate preincubated for 5 to 10 mins followed by substrate/ATP addition measured after 30 to 60 mins by mobility shift assay. Put shortly:
(§1)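 Caliper mobility-shift assay with FAM-labeled peptide substrate. Buffer: 50 mM HEPES pH 7.5, 0.0015% Brij-35, 10 mM MgCl2, 2 mM DTT, with kinase-specific enzyme levels. […] Incubation was 30-60 min at 28°C, stopped with EDTA buffer. Read-out was % conversion.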

The target of data set [6] is Macrophage-stimulating protein receptor (Homo sapiens, UniProt Q04912). Description: Inhibition of RON (unknown origin) using FAM-labeled peptide as substrate preincubated for 5 to 10 mins followed by substrate/ATP addition measured after 30 to 60 mins by mobility shift assay. The gist of the method:
as §1

Data set [7] concerns the target ALK tyrosine kinase receptor (Homo sapiens, UniProt Q9UM73). Description: Inhibition of ALK (unknown origin) using FAM-labeled peptide as substrate preincubated for 5 to 10 mins followed by substrate/ATP addition measured after 30 to 60 mins by mobility shift assay. Put shortly: as §1
The target in data set [8] is Vascular endothelial growth factor receptor 1 (Homo sapiens, UniProt P17948). In words: Inhibition of FLT1 (unknown origin) using FAM-labeled peptide as substrate preincubated for 5 to 10 mins followed by substrate/ATP addition measured after 30 to 60 mins by mobility shift assay. The gist of the method: as §1
For data set [9], the target named is Platelet-derived growth factor receptor alpha (Homo sapiens, UniProt P16234). Description: Inhibition of PDGFRalpha (unknown origin) using FAM-labeled peptide as substrate preincubated for 5 to 10 mins followed by substrate/ATP addition measured after 30 to 60 mins by mobility shift assay. Put shortly:
as §1

In data set [10] the target is Epidermal growth factor receptor (Homo sapiens, UniProt P00533). In words: Inhibition of EGFR (unknown origin) using FAM-labeled peptide as substrate preincubated for 5 to 10 mins followed by substrate/ATP addition measured after 30 to 60 mins by mobility shift assay. Put shortly:
as §1

The target in data set [11] is Epidermal growth factor receptor (Homo sapiens, UniProt P00533, T790M). Description: Inhibition of EGFR T790M mutant (unknown origin) using FAM-labeled peptide as substrate preincubated for 5 to 10 mins followed by substrate/ATP addition measured after 30 to 60 mins by mobility shift assay. Put shortly: as §1
For data set [12], the target named is Proto-oncogene tyrosine-protein kinase Src (Homo sapiens, UniProt P12931). Description: Inhibition of c-Src (unknown origin) using FAM-labeled peptide as substrate preincubated for 5 to 10 mins followed by substrate/ATP addition measured after 30 to 60 mins by mobility shift assay. The gist of the method: as §1
For data set [13], the target named is Tyrosine-protein kinase ABL1 (Homo sapiens, UniProt P00519). In words: Inhibition of ABL (unknown origin) using FAM-labeled peptide as substrate preincubated for 5 to 10 mins followed by substrate/ATP addition measured after 30 to 60 mins by mobility shift assay. Put shortly:
as §1

The target in data set [14] is Ephrin type-A receptor 2 (Homo sapiens, UniProt P29317). In words: Inhibition of EPHA2 (unknown origin) using FAM-labeled peptide as substrate preincubated for 5 to 10 mins followed by substrate/ATP addition measured after 30 to 60 mins by mobility shift assay. Put shortly: as §1
In data set [15] the test system is SNU-5. In words: Antitumor activity against human SNU5 cells xenografted in BALB/c athymic nude mouse assessed as tumor regression at 1 mg/kg, po administered once daily for 2 weeks. Type of data set: functional. The gist of the method: (§2)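 Nude BALB/c mice, 5-6 weeks old, under SPF conditions, were implanted s.c. in the right flank with 6×10^6 SNU-5 cells. Groups were sorted at 100-200 mm³, n=6, with vehicle controls. Oral dosing once daily for 2 weeks. Percent tumor regression = 100% × (treated day 0 − treated final)/treated day 0. Mean±SEM, Student's t-test.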
(In general: A xenograft is tissue or cells of one species grown in another, often human tumour cells in immunodeficient mice.)

Data set [16] concerns SNU-5. Description: Antitumor activity against human SNU5 cells xenografted in BALB/c athymic nude mouse assessed as tumor regression at 3 mg/kg, po administered once daily for 2 weeks. It counts as functional. Put shortly:
as §2

The subject of data set [17] is Mus musculus. Description: Toxicity in BALB/c athymic nude mouse xenografted with human NCI-H1993 cells assessed as apparent toxicity parameters at 0.1 to 10 mg/kg, po administered once daily for 3 weeks. It counts as organism-based. As to conditions: in vivo, 504 h.

In general, clearance refers to the volume of plasma or blood freed of the substance per unit of time. Read a low clearance as inefficient removal. As usually defined, the inhibition is the drop in the measured response relative to a control, in per cent. One may read the IC50 as the concentration at which inhibition is half-maximal.

Sequence of Ephrin type-A receptor 2 (P29317 whole entry): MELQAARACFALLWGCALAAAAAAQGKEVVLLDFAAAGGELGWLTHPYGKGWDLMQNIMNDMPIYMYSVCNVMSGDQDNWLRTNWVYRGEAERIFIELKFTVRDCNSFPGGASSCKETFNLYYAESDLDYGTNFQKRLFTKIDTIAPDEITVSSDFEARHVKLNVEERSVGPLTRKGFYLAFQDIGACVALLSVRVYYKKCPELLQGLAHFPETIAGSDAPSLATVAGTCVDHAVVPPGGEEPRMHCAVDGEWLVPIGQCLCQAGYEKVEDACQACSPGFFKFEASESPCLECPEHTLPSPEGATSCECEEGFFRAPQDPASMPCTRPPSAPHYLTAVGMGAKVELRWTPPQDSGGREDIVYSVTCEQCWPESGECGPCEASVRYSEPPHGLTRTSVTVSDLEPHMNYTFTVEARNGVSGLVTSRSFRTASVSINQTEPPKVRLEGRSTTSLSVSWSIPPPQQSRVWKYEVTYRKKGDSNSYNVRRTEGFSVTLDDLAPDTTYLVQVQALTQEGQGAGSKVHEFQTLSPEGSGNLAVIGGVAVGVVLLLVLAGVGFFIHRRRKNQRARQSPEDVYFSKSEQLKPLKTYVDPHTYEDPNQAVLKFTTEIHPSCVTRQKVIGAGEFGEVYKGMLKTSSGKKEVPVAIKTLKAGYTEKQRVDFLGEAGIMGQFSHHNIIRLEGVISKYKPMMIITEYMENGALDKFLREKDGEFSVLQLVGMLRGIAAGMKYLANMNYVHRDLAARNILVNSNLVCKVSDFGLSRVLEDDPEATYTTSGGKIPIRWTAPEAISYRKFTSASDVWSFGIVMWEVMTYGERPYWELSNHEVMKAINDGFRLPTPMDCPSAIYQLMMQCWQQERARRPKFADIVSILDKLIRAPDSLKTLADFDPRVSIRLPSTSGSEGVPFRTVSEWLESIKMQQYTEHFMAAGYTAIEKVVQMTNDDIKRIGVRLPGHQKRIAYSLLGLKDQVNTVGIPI
Sequence of Epidermal growth factor receptor (Homo sapiens, UniProt P00533, T790M) (P00533 25-1210 T790M limits assumed): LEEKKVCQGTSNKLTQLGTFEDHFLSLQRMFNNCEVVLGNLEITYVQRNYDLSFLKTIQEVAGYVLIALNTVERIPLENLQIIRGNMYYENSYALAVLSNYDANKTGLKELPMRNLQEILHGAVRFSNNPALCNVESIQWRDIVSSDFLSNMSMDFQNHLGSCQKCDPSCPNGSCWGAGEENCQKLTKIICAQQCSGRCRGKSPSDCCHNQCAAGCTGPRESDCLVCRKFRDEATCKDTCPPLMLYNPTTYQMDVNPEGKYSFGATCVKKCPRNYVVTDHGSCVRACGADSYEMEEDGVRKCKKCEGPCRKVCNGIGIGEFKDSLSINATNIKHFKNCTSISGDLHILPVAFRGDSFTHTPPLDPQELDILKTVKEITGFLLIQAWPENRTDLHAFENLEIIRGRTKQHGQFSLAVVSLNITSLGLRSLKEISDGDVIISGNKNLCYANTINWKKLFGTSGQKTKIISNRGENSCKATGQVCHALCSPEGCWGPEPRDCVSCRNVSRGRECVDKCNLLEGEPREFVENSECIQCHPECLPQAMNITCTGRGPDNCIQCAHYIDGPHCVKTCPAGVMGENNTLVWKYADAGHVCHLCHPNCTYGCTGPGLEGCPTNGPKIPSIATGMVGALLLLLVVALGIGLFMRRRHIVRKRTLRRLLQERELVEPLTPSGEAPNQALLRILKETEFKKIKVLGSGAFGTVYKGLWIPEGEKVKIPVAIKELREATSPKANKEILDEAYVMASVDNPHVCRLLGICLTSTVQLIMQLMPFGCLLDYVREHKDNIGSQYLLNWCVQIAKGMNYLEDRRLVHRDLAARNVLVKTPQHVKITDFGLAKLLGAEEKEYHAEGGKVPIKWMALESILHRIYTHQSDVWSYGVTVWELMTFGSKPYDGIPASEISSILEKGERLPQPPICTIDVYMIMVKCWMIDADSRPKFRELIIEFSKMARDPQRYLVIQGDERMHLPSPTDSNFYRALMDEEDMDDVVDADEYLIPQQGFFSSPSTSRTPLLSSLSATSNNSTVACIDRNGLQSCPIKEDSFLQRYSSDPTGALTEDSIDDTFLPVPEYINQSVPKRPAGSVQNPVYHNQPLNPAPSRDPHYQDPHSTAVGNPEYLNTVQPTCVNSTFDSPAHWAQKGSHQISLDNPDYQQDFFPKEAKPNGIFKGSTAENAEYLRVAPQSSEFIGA
Sequence of Tyrosine-protein kinase ABL1 (P00519 whole entry): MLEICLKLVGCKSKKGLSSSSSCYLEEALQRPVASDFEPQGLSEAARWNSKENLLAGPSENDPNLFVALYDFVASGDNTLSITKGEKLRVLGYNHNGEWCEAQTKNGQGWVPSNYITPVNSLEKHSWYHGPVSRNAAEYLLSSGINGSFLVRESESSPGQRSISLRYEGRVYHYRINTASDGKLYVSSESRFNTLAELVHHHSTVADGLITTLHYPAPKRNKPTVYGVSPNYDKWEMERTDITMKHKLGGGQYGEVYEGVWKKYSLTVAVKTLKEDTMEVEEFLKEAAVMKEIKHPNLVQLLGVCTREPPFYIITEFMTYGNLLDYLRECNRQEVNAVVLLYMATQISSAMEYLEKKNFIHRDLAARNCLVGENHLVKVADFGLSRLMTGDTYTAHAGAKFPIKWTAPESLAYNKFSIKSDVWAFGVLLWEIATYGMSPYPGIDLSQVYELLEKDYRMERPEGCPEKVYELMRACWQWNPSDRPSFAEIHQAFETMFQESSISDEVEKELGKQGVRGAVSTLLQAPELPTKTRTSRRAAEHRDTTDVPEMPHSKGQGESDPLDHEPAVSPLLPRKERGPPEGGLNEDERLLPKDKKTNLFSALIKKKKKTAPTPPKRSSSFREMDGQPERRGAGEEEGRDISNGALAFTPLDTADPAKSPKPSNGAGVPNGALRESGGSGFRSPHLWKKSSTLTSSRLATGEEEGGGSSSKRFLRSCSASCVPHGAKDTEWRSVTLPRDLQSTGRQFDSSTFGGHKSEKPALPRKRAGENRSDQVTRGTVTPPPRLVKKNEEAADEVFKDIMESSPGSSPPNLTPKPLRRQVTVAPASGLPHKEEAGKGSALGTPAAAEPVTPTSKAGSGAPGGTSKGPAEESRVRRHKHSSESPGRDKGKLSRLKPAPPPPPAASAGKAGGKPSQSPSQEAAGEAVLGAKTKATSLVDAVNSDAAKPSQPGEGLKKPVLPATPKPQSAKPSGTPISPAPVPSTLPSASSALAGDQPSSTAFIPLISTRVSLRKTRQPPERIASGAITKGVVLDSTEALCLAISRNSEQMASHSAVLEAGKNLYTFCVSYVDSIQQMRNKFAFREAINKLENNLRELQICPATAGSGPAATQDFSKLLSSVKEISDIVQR
Sequence of CYP2C19 (P33261 whole entry): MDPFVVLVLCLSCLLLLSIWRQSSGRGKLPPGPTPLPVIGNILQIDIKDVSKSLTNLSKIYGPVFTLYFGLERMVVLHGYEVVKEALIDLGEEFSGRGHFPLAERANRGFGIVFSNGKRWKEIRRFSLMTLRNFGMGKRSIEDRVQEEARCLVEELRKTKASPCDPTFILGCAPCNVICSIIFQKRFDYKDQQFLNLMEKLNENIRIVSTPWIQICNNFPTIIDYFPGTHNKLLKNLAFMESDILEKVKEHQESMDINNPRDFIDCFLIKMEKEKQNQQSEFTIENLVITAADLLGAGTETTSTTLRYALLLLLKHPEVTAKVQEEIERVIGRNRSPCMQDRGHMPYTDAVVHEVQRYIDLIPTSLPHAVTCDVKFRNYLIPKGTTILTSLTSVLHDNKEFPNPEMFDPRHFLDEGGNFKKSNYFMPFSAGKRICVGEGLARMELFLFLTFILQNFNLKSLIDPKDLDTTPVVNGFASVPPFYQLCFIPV
Sequence of Proto-oncogene tyrosine-protein kinase Src (P12931 2-536 limits assumed): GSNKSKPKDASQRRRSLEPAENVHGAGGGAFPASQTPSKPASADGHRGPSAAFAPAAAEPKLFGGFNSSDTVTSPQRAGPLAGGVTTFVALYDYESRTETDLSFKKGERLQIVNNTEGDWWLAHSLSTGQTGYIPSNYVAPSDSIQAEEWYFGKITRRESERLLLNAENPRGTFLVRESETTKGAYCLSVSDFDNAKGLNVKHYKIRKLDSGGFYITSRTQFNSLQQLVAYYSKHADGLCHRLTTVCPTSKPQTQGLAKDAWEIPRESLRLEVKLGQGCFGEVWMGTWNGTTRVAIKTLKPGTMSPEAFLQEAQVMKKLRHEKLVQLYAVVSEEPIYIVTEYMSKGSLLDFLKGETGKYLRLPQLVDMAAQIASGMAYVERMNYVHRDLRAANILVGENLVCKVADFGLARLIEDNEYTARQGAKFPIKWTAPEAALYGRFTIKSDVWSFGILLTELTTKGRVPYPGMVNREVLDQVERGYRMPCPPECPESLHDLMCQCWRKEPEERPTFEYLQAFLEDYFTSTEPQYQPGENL
Sequence of CYP2D6 (P10635 whole entry): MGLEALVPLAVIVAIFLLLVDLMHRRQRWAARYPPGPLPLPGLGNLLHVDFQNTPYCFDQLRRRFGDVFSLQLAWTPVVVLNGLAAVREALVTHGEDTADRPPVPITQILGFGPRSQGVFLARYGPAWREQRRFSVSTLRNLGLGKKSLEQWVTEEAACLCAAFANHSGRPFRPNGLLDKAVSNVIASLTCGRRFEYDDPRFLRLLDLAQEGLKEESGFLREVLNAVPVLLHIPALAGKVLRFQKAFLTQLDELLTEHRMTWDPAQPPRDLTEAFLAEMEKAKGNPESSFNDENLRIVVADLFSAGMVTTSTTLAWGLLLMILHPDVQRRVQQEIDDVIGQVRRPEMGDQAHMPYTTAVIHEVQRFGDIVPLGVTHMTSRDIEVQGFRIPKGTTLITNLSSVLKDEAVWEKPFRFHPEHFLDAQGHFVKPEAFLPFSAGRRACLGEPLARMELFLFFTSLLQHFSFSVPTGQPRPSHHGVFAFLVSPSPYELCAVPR

As to `CC(c1cc2cc(-c3cnn(C)c3)cnc2cc1F)n1nnc2ncc(-c3cnn(CCO)c3)nc21` (stereo in doubt; 14), the Vd in [1] turned out to be 2.1 L/kg. Also, in [2], the clearance is 9.67 mL/min/kg. For the same compound, in data set [3], the inhibition at 20 min, 10 µM is less than 50%. Moreover, the inhibition at 10 µM in [4] is less than 50%. Besides, the IC50 in data set [5] is 1.07 µM; in data set [6], 0.731 µM; in [7], greater than 30 µM; in data set [8], greater than 30 µM; in data set [9], 2.36 µM; in data set [10], greater than 30 µM. Also, the IC50 in [11] was greater than 30 µM; in data set [12], 17.1 µM; in [13], greater than 30 µM; in [14], greater than 30 µM. The Activity is on record as 79.2% in data set [15], 87.9% in data set [16] and “Non-Toxic” in [17].
